# Rin1-Abl PPI inh – blocks binding of human Rin1 to Abl; inhibition, % at 7.35 µM; TR-FRET Rin1/Abl binding, biochemical; actives 0.4% (n = 360,000); P00519+Q13671; in the data active = inhibition above about 5%, passing the limit was not always enough
# CAL PDZ FP-1 – blocks peptide binding to human CAL PDZ domain. Q9HD26. purified CAL PDZ, TMR-peptide fluorescence polarization, 1 h. inhibition, % at 20 µM. actives 0.02% (n = 330,000);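 active = highest replicate inhibition of at least 40%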;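 also: plate controls were DMSO neutral control wells for no effect and unlabeled competitor peptide control wells for full effect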
#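 Control set: unlabelled peptide and DMSO controls / Material: purified CerCALP PDZ construct / Timing: 1 h incubation at room temperature before polarization reading / Doses: 20 µM, one dose / Detection: fluorescence polarization (mP)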
# ERp5 inh – ERp5 (human) disulfide isomerase inhibition; inhibition, % at 9.99 µM; AID 651711; ERp5 insulin aggregation, absorbance 650 nm, 90 min; Q15084; actives 0.05% (n = 350,000);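 active = mean replicate inhibition above about 25%, with every replicate also reaching it, limit read from the data, passing the limit was not always enough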
# ERAP1 inh – blocks human ERAP1 aminopeptidase activity | Q9NZ08 | actives 0.15% (n = 340,000) | inhibition, % at 10.7 µM | recombinant ERAP1, Leu-AMC fluorescence, 60 min;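 active = mean replicate inhibition of at least 30%, or all replicates individually reaching that 30% level; inactive = mean below 30% and not every replicate reaching it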;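 also: 0% = neutral control wells and 100% = L-leucinethiol positive control wells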
# PDI inh – PDI (human) enzyme inhibition; P07237; PDI insulin aggregation turbidity, A650, 90 min; inhibition, % at 10 µM; actives 0.052% (n = 350,000); AID 588391;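 active = mean inhibition across replicates of 30% or more, whatever share of single replicates reach that level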
# Target sequence (P07237 whole entry, looked up): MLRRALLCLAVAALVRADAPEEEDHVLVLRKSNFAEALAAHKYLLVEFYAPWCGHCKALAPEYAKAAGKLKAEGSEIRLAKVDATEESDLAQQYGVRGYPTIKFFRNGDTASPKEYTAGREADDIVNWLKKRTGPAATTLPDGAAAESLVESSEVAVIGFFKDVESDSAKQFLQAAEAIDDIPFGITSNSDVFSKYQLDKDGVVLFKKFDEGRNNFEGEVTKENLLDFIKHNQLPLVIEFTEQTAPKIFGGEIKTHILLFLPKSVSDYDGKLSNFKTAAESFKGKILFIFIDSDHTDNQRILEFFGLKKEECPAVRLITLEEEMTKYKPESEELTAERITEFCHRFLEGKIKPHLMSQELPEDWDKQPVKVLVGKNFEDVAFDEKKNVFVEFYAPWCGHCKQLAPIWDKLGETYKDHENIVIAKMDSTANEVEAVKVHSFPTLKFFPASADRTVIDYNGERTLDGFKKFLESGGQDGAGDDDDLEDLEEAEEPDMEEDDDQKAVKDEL
# CAL PDZ FP-2 – blocks peptide binding to the human CAL PDZ domain; purified CAL PDZ, TMR-peptide fluorescence polarization, 1 h; inhibition, % at 24.9 µM; actives 0.92% (n = 300,000);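 active = mean inhibition of at least 30% with at least half of replicates also reaching 30%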;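 also: 0% = DMSO neutral control and 100% = excess unlabeled competitor peptide PRC23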
# Rin1-Abl confirm – Rin1-Abl interaction inhibition confirmation | shares compounds with Rin1-Abl PPI inh | TR-FRET Rin1-Abl binding, purified proteins | inhibition, % at 7.35 µM | actives 49% (n = 1,300)
# GFP quench-1 – quenches GFP fluorescence, counter-screen for Rin1-Abl inhibitors. shares compounds with Rin1-Abl PPI inh. inhibitors/quenchers counterscreen. inhibition, % at 6.75 µM. actives 8.5% (n = 1,300);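 also: ABL1-eGFP fusion protein alone without its partner RIN1-SBP; 0% = protein with vehicle and 100% = wells lacking protein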
# GFP quench DR – counter-screen for Rin1-Abl inhibitors: GFP quenchers, dose response. IC50, µM. GFP fluorescence interference/quenching counterscreen. 230 tested, under 10 active. shares compounds with Rin1-Abl PPI inh; call rule not given here;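 also: ABL1-eGFP fusion protein alone without its RIN1 binding partner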
# GFP quench-2 – quenches GFP fluorescence in Rin1-Abl counterscreen. IC50, µM. shares compounds with Rin1-Abl PPI inh. 25 tested, under 10 active. GFP fluorescence quenching counterscreen, biochemical. AID 602397; call rule not given here
# Numbers without * were called inactive; ? = inconclusive; · = no result given. The list is not random: actives were taken first. Their share in the collection is about 1.1%. Rule as the data show it, unless noted: active = inhibition above about 6.5%; inactive = the rest.
SMILES,Rin1-Abl PPI inh,CAL PDZ FP-1,ERp5 inh,ERAP1 inh,PDI inh,CAL PDZ FP-2,Rin1-Abl confirm,GFP quench-1,GFP quench DR,others
CCC(C)n1c(NC(=O)c2ccccc2)c(C#N)c2nc3ccccc3nc21 (centres undefined),14*,·,·,·,5,-9,3,0,·,
CN1CCN(C(=O)C[C@H]2CC[C@@H]3[C@H](COC[C@@H](O)CN3Cc3cccc(Cl)c3)O2)CC1,·,·,2,0,·,·,·,·,·,
CCOC(=O)C1CCN(Cc2oc(CO)cc(=O)c2O)CC1,14*,-1,·,·,3,-1,-1,0,·,
C[C@H](CO)N1C[C@H](C)[C@@H](CN(C)Cc2ccc(-c3ccccc3)cc2)Oc2c(NS(=O)(=O)c3ccc(F)cc3)cccc2C1=O,9.1*,0,4,-3,16,0,9.2*,-1,·,
COc1ccc(NC(C)=O)cc1NC(=O)c1ccc(Cl)cc1,5,0,2,0,4,0,·,·,·,
CNC(=O)C[C@H]1C(=O)N(Cc2ccccc2)C[C@@H]1Cc1ccccc1,8.2*,·,-5,-6,1,·,0,-1,·,
CCn1c(N2CCN(CC(=O)c3c(C)n(C)c4ccccc34)CC2)nc2c1c(=O)[nH]c(=O)n2C,6.4*,0,·,·,-4,3,-2,0,·,
Cc1ccc(S(=O)(=O)N2CC=C(C(=O)NC3CCCC3)CC2)cc1,9.4*,-2,-3,-3,20,1,0,0,·,
CN(C)CC#Cc1ccc([C@@H]2[C@@H](CO)N3C(=O)CN(C(=O)c4cccnc4)C[C@H]23)cc1,·,·,3,-2,·,·,·,·,·,
Cc1ccc(C)c(SCC(=O)OCC(=O)Nc2ncc(C(F)(F)F)cc2Cl)c1,9.1*,-1,?,-2,-7,-2,0,0,·,
COc1ccccc1C1CC(=O)NC(SCC(=O)Nc2ccccc2)=C1C#N (centres undefined),0,-1,-1,-5,-10,·,·,·,·,
C[C@@H]1CN([C@@H](C)CO)C(=O)Cc2cc(NS(=O)(=O)c3ccc(Cl)cc3)ccc2O[C@@H]1CN(C)C,·,·,6,1,·,·,·,·,·,
O=C(CC(F)(F)F)N1C[C@@H]2[C@H](c3ccccc31)[C@H](CO)N2C(=O)c1cccnc1,·,·,1,1,·,·,·,·,·,
Cc1ncc(CN2CCCC(C(=O)Nc3ccc(-c4ccco4)cc3)C2)cn1 (centres undefined),15*,-1,4,-5,-2,-6,10*,-2,·,
O=C(C[C@@H]1C=C[C@H](NC(=O)c2ccncc2)[C@H](CO)O1)NCCc1ccncc1,·,·,-7,-1,·,·,·,·,·,
COc1ccc(C=O)cc1OS(=O)(=O)c1ccc(NC(C)=O)cc1,8.5*,-1,3,-2,2,-3,1,0,·,
CCOC(=O)NC(=O)COC(=O)CCCc1nc2ccccc2s1,5.4*,0,-3,4,7,-1,-1,-2,·,
CO[C@@H]1CN(C)C(=O)c2cc(NC(=O)NC(C)C)ccc2OC[C@@H](C)N(C(=O)CC2CC2)C[C@@H]1C,·,·,-12,0,·,·,·,·,·,
COc1cc(Cl)ccc1OCc1cc(C(=O)N2CCCCC2c2cccnc2)no1 (centres undefined),10*,-3,9,2,6,-1,1,0,·,
N#Cc1ccsc1NC(=O)CN1CCN(c2ccc(O)cc2)CC1,10*,-1,·,·,-1,-2,-1,0,·,
CCOC(=O)CSc1ccc2nnc(-c3cccnc3)n2n1,7.5*,1,-3,2,1,·,-3,-1,·,
COc1ccc(OC)c(NC(=O)C2CCCN(S(=O)(=O)c3cccc4nsnc34)C2)c1 (centres undefined),-4,1,·,·,-5,1,·,·,·,
CC1=C(O)C(=O)C(C2=C(O)C(=O)C(C)=C(O)C2=O)=C(O)C1=O,46*,0,0,2,·,2,37*,28*,·,

# Source: PubChem (several laboratories)
